According to ChEMBL document CHEMBL2021884, “Azaindenoisoquinolines as topoisomerase I inhibitors and potential anticancer agents: a systematic study of structure-activity relationships” (2012):
Active and inactive are the calls of the source. The calls are words filed in the database; no cut-off is given here.

Tests used:
MCF7 [1] = test: Growth inhibition of human MCF7 cells after 48 hrs by sulforhodamine B assay; format: functional; details: MCF7, 48 h
Method in brief: (§1)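 NCI 60-cell-line screen: cells exposed 48 h to five 10-fold dilutions starting at 100 μM (range 10−4 to 10−8 M), then stained with sulforhodamine B. Optical densities relative to control plotted against log concentration. GI50 interpolated between points above and below 50% growth. Single determinations.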

SN12C [2] = test: Growth inhibition of human SN12C cells after 48 hrs by sulforhodamine B assay; format: functional; method in brief: as §1
HCT-116 [3] = test: Growth inhibition of human HCT116 cells after 48 hrs by sulforhodamine B assay; format: functional; details: HCT-116, 48 h; method in brief: as §1
[4] = target: T1, DNA topoisomerase 1 (Homo sapiens) (UniProt P11387); test: Inhibition of human recombinant topoisomerase 1-mediated DNA cleavage using [32P]-3'-end-labeled 117-bp DNA fragment as substrate at 0.1 to 100 uM after 20 mins by SDS-PAGE analysis
T1 sequence (whole entry): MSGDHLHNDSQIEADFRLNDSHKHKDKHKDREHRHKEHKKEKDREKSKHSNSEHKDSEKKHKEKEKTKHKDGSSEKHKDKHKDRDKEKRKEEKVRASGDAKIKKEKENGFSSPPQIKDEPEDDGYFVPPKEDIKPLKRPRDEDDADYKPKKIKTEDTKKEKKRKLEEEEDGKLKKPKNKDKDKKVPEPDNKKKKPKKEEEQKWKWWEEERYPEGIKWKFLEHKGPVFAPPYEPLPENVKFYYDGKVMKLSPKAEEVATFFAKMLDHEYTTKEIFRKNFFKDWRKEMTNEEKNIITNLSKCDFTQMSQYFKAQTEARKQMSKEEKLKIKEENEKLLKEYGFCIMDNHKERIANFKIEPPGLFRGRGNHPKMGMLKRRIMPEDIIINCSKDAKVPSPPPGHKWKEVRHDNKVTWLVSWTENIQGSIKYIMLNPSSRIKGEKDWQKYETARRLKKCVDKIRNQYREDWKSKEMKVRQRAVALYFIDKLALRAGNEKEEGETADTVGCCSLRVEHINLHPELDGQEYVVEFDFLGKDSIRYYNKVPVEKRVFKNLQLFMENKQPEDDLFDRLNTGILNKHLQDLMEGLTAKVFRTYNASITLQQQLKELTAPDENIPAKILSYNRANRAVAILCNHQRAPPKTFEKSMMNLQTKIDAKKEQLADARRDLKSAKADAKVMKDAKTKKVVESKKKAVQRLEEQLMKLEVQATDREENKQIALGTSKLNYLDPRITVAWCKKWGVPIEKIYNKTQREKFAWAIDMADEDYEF
Method in brief: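 Human Top1 expressed in baculovirus and purified. Substrate is a 117-bp oligonucleotide carrying the pBluescript SK(−) cleavage sites, 3′-end-labeled by Klenow fill-in with [α-32P]dGTP. Compound at 0.1, 1, 10, 100 μM; reaction stopped with 0.5% SDS (final) plus formamide loading dye.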

UACC-62 [5] = test: Growth inhibition of human UACC62 cells after 48 hrs by sulforhodamine B assay; format: functional; details: UACC-62, 48 h; method in brief: as §1
DU-145 [6] = test: Growth inhibition of human DU145 cells after 48 hrs by sulforhodamine B assay; format: functional; details: DU-145, 48 h; method in brief: as §1
OVCAR-3 [7] = test: Growth inhibition of human OVCAR3 cells after 48 hrs by sulforhodamine B assay; format: functional; details: OVCAR-3, 48 h; method in brief: as §1
HOP-62 [8] = test: Growth inhibition of human HOP62 cells after 48 hrs by sulforhodamine B assay; format: functional; details: HOP-62, 48 h; method in brief: as §1
SF-539 [9] = test: Growth inhibition of human SF539 cells after 48 hrs by sulforhodamine B assay; format: functional; details: SF-539, 48 h; method in brief: as §1
HOP-62 [10] = test: Growth inhibition of human HOP62 cells at 10 uM after 48 hrs by sulforhodamine B assay; format: functional, cell-based
Method in brief: (§2)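 NCI screen single-concentration test at 10 μM, 48 h exposure, sulforhodamine B staining. Optical density read relative to untreated control. Used as initial testing to decide whether multi-dose GI50 testing was warranted.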

SF-539 [11] = test: Growth inhibition of human SF539 cells at 10 uM after 48 hrs by sulforhodamine B assay; format: functional, cell-based; method in brief: as §2
HCT-116 [12] = test: Growth inhibition of human HCT116 cells at 10 uM after 48 hrs by sulforhodamine B assay; format: functional, cell-based; method in brief: as §2
OVCAR-3 [13] = test: Growth inhibition of human OVCAR3 cells at 10 uM after 48 hrs by sulforhodamine B assay; format: functional, cell-based; method in brief: as §2
MCF7 [14] = test: Growth inhibition of human MCF7 cells at 10 uM after 48 hrs by sulforhodamine B assay; format: functional, cell-based; method in brief: as §2
SN12C [15] = test: Growth inhibition of human SN12C cells at 10 uM after 48 hrs by sulforhodamine B assay; format: functional, cell-based; method in brief: as §2
DU-145 [16] = test: Growth inhibition of human DU145 cells at 10 uM after 48 hrs by sulforhodamine B assay; format: functional, cell-based; method in brief: as §2
UACC-62 [17] = test: Growth inhibition of human UACC62 cells at 10 uM after 48 hrs by sulforhodamine B assay; format: functional, cell-based; method in brief: as §2
[18] = target: T1, DNA topoisomerase 1 (Homo sapiens); test: Inhibition of human recombinant topoisomerase 1-mediated DNA cleavage using [32P]-3'-end-labeled 117-bp DNA fragment as substrate at 100 uM after 20 mins by SDS-PAGE analysis
Method in brief: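 Human recombinant Top1 purified from baculovirus. Substrate: 117-bp oligonucleotide 3′-end-labeled by Klenow fill-in with [α-32P]dGTP, ~2 nM. Compounds tested at 0.1–100 μM. Stopped with 0.5% SDS plus formamide loading dye. Cleavage sites scored on gel.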

Structure (SMILES) | GI50 (MCF7 [1]) [nM] | GI50 (HCT-116 [3]) [nM] | inhibition [4] | GI50 (DU-145 [6]) [nM] | GI50 (OVCAR-3 [7]) [nM] | inhibition [18] | GI50 (SN12C [2]) [nM] | GI50 (UACC-62 [5]) [nM] | GI50 (HOP-62 [8]) [nM] | GI50 (SF-539 [9]) [nM] | growth inhibition (GI) (HOP-62 [10]) | growth inhibition (GI) (SF-539 [11]) | growth inhibition (GI) (HCT-116 [12]) | growth inhibition (GI) (OVCAR-3 [13]) | growth inhibition (GI) (MCF7 [14]) | growth inhibition (GI) (SN12C [15]) | growth inhibition (GI) (DU-145 [16]) | growth inhibition (GI) (UACC-62 [17])
COc1cc2c3c(n(CCCN(C)C)c(=O)c2cc1OC)-c1ccncc1C3=O | 3900 | 620 | Active | 2900 | 7400 | – | 8500 | > 100000 | 6500 | 12000 | – | – | – | – | – | – | – | –
COc1cc2c3c(n(CCCN4CCOCC4)c(=O)c2cc1OC)-c1cnccc1C3=O | 4100 | 2500 | Active | 24000 | 24000 | – | 16000 | 48000 | 6500 | 40000 | – | – | – | – | – | – | – | –
COc1ccc2c(n1)C(=O)c1c-2n(CCCN(C)C)c(=O)c2cc(OC)c(OC)cc12 | – | – | Active | – | – | – | – | – | – | – | Active | Active | Active | Active | Active | Active | Active | Active
COc1ccc2c(n1)C(=O)c1c-2n(CCCN2CCOCC2)c(=O)c2cc(OC)c(OC)cc12 | – | – | Active | – | – | – | – | – | – | – | Active | Active | Active | Active | Active | Active | Active | –
COc1cc2c3c(n(CCCN(C)C)c(=O)c2cc1OC)-c1cccnc1C3=O | – | – | Active | – | – | – | – | – | – | – | Active | Active | Active | Active | Active | Active | Active | Active
COc1cc2c3c(n(C)c(=O)c2cc1OC)-c1cc2c(cc1C3=O)OCO2 | 1900 | – | – | 4800 | – | Active | 26000 | 560 | 2800 | 1700 | – | – | – | – | – | – | – | –
COc1cc2c3c(n(CCCN4CCOCC4)c(=O)c2cc1OC)-c1ccncc1C3=O | 1900 | 390 | Active | 7600 | 12000 | – | 5900 | 85000 | 5000 | > 100000 | – | – | – | – | – | – | – | –
CC[C@@]1(O)C(=O)OCc2c1cc1n(c2=O)Cc2cc3ccccc3nc2-1 [CAMPTOTHECIN] | 13 | – | – | – | – | – | – | – | – | – | – | – | – | – | – | – | – | –
COc1cc2c3c(n(CCCN(C)C)c(=O)c2cc1OC)-c1cnccc1C3=O | – | – | Active | – | – | – | – | – | – | – | Active | Active | – | Active | Active | Active | Active | Active

The next lines start with results.

GI50 (MCF7 [1]) [nM] | GI50 (HCT-116 [3]) [nM] | inhibition [4] | GI50 (DU-145 [6]) [nM] | GI50 (OVCAR-3 [7]) [nM] | inhibition [18] | Structure (SMILES) | GI50 (SN12C [2]) [nM] | GI50 (UACC-62 [5]) [nM] | GI50 (HOP-62 [8]) [nM] | GI50 (SF-539 [9]) [nM] | growth inhibition (GI) (HOP-62 [10]) | growth inhibition (GI) (SF-539 [11]) | growth inhibition (GI) (HCT-116 [12]) | growth inhibition (GI) (OVCAR-3 [13]) | growth inhibition (GI) (MCF7 [14]) | growth inhibition (GI) (SN12C [15]) | growth inhibition (GI) (DU-145 [16]) | growth inhibition (GI) (UACC-62 [17])
440 | 1600 | Active | 1700 | 3600 | – | COc1cc2c3c(n(CCCN(C)C)c(=O)c2cc1OC)-c1ncccc1C3=O | 3200 | 13000 | 3400 | 4100 | – | – | – | – | – | – | – | –
24 | 74 | Active | 51 | 140 | – | COc1cnc2c(c1)C(=O)c1c-2n(CCCN(C)C)c(=O)c2cc([N+](=O)[O-])ccc12 | 57 | 52 | 54 | 78 | – | – | – | – | – | – | – | –
600 | 2500 | Active | 3600 | 6300 | – | COc1cnc2c(c1)C(=O)c1c-2n(CCCN2CCOCC2)c(=O)c2ccccc12 | 2600 | 1700 | 4100 | 3500 | – | – | – | – | – | – | – | –
210 | 340 | Active | 300 | 940 | – | COc1cnc2c(c1)C(=O)c1c-2n(CCCN(C)C)c(=O)c2ccccc12 | 260 | 540 | 300 | 570 | – | – | – | – | – | – | – | –
130 | 1500 | Active | 880 | 2900 | – | COc1cnc2c(c1)C(=O)c1c-2n(CCCN(C)C)c(=O)c2cc(OC)c(OC)cc12 | 3600 | 3900 | 920 | 1100 | – | – | – | – | – | – | – | –
52 | 220 | Active | 310 | 370 | – | COc1cc2c3c(n(CCCN4CCOCC4)c(=O)c2cc1OC)-c1ncccc1C3=O | 520 | 100 | 300 | – | – | – | – | – | – | – | – | –
100 | 330 | Active | 340 | 310 | – | COc1cnc2c(c1)C(=O)c1c-2n(CCCN2CCOCC2)c(=O)c2cc(OC)c(OC)cc12 | 340 | 220 | 240 | 270 | – | – | – | – | – | – | – | –
20 | 50 | Active | 40 | 110 | – | COc1cnc2c(c1)C(=O)c1c-2n(CCCN2CCOCC2)c(=O)c2cc([N+](=O)[O-])ccc12 | 43 | 40 | 51 | 35 | – | – | – | – | – | – | – | –
